High-throughput results (PubChem)
Shown are actives, neighbours in structure and some others; about 1.4% of the full set was active somewhere.
TPT1 inhibitor – blocks Candida albicans tRNA 2'-phosphotransferase; AID 1962; inhibition, % at 5 µM; 300,000 tested, 0.81% active; recombinant caTPT1, FP RNA substrate dephosphorylation;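 active means inhibition above the mean of all tested compounds plus 3 SD, set per screening campaign, cut at about 24% in these data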;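 further: plate controls were DMSO alone for no effect and ferristatin control at 100 nM for full effect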
IDE cell activ – boosts human insulin-degrading enzyme activity in HEK cells; P14735; FAbeta-B cleavage, fluorescence polarization; 0% vehicle, 100% cell-free pure enzyme wells; activation, % at 5.96 µM; 340,000 tested, 0.073% active;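 active means activation above the mean of all tested compounds plus 3 SD, set per screening campaign, cut at about 17% in these data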
HNF4A DNA FP – change in binding of human HNF4 alpha to DNA; HNF4a-FITC DNA binding, fluorescence polarization, 1 h; P41235; 360,000 tested, 0.3% active; activity change, % at 10 µM; AID 1224865; in the data active means activity change above about 30%, passing the limit was not always enough
IDE inh – cellular human IDE inhibition; inhibition, % at 5.59 µM; 320,000 tested, 0.41% active; HEK cells, FAbetaB cleavage, fluorescence polarization;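 active means percent inhibition above the average of all tested compounds plus 3 SD, set per screening campaign, cut at about 16% in these data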;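 further: IDE supplied by intact live HEK cells; FP after avidin binding of uncleaved biotin substrate so inhibition keeps polarization high; 0% = DMSO wells and 100% = 60 µM reference IDE inhibitor Ii1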
CSN inh – CSN deneddylation inhibition; Purified CSN, SCF-Nedd8-OG deneddylation, fluorescence polarization; inhibition, % at 12.5 µM; 360,000 tested, 0.38% active; AID 651999;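 active means pattern-corrected inhibition above about 35%, with an unprinted fluorescence ratio check between 0.5 and 1.5, limit read from the data, passing the limit was not always enough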;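 further: 0% = enzyme with substrate and 100% = substrate without enzyme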
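test system = HEK293T-derived human Csn5 enzyme | amount = 0.24 nM Csn5 enzyme, final concentration | medium = Tris/NaCl/DTT buffer, pH 7.5 | schedule = 90 min reaction at room temperature | signal = FP | evaluation = inhibition of Csn5 cleavage, % | compound dosing = single dose of 12.5 µM compound with 0.25% DMSO | probe or stimulus = 10 nM SCFSkp2-Nedd8OG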
TPT1 inh confirm – TPT1 (C. albicans) inhibition, confirmation; recombinant caTPT1, fluorescence polarization, RNase T1 coupled; inhibition, % at 5 µM; 2,400 tested, 74% active; AID 2149; shares compounds with TPT1 inhibitor;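 active means inhibition above the primary screen limit, the mean inhibition of all tested compounds plus 3 SD, cut at about 25% in these data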
RNase T1 inh – counter-screen for TPT1 inhibitors: inhibitors of Aspergillus oryzae RNase T1. inhibition, % at 5 µM. RNase T1 cleavage, fluorescence polarization, 1536-well. shares compounds with TPT1 inhibitor. AID 2153. 2,400 tested, 83% active;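 active means inhibition above the solvent-only control well mean plus 3 SD, limit set per screening run, cut at about 23% in these data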;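 further: plate controls were DMSO wells with enzyme for no effect and wells without RNase T1 for full effect; inhibitors block cleavage so intact labeled substrate keeps polarization high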
IDE cell inh cf – confirmation of human insulin-degrading enzyme inhibitors in cells | shares compounds with IDE inh | HEK cells, FAbetaB cleavage, fluorescence polarization | inhibition, % at 5.59 µM | 1,200 tested, 51% active;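 active means mean inhibition across triplicate wells above the cutoff set by the earlier primary insulin-degrading enzyme screen, cut at about 16% in these data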;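 further: 0% = DMSO wells and 100% = 60 µM reference IDE inhibitor Ii1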
HEK cytotox – counter-screen for IDE inhibitors: cytotoxicity in HEK cells. shares compounds with IDE inh. HEK293 cytotoxicity, ATP luminescence. inhibition, % at 5.59 µM. 1,200 tested, 28% active; in the data active means inhibition above about 22%;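 further: 0% = vehicle wells and 100% = reference cytotoxic drug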
CSN5 deneddyl – validation of inhibitors of human CSN-mediated cullin deneddylation. shares compounds with CSN inh. Csn5 deneddylation of SCF-Nedd8OG, fluorescence polarization, 90 min. inhibition, % at 16.6 µM. 540 tested, 62% active. AID 720654; in the data active means inhibition above about 50%;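 further: 0% = DMSO with enzyme and 100% = no enzyme wells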
MMP-2 counter – counter-screen for CSN deneddylation inhibitors: human MMP-2 inhibition | AID 720655 | recombinant MMP-2, FRET substrate fluorescence, 60 min | 540 tested, 33% active | inhibition, % at 16.6 µM | shares compounds with CSN inh;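 active means corrected plate-normalized z-score of 5 or more, or -5 or less, or inhibition of 15% or more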;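 further: plate controls were DMSO wells with enzyme for no effect and buffer wells lacking MMP-2 for full effect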
Thrombin cntr – counter-screen for CSN deneddylation inhibitors: bovine thrombin inhibition; shares compounds with CSN inh; bovine thrombin cleavage of Ub4-pepOG, fluorescence polarization; inhibition, % at 16.6 µM; 540 tested, 49% active; AID 720656;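 active means inhibition at or above a set limit, with a fluorescence interference ratio between 0.5 and a set maximum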
Target sequence (P00735 whole entry, looked up): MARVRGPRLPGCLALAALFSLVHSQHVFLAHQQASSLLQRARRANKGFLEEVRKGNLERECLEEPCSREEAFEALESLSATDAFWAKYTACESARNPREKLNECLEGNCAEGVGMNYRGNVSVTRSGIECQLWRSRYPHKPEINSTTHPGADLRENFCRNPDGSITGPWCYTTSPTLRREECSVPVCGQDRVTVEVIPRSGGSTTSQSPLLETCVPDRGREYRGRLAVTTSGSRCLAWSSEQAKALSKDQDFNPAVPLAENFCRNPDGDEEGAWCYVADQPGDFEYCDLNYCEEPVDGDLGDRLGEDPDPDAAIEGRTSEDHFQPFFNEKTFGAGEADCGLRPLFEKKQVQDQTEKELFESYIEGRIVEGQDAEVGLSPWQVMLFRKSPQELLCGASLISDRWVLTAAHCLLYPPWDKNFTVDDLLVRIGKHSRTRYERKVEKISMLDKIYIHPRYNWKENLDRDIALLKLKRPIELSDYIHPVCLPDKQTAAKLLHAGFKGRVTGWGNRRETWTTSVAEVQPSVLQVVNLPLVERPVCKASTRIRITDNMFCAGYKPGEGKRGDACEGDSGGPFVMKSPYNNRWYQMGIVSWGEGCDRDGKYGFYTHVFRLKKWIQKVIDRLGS
HNF4a DNA conf – change in binding of human HNF4 alpha to DNA, retest. shares compounds with HNF4A DNA FP. HNF4A-FITC DNA binding, fluorescence polarization, 1 h. activity change, % at 12.5 µM. 210 tested, 99% active; call rule not given here
* marks the source's active call; other numbers are inactive results; / = not tested or not shown.

SMILES	TPT1 inhibitor	IDE cell activ	HNF4A DNA FP	IDE inh	CSN inh	TPT1 inh confirm	RNase T1 inh	MMP-2 counter	Thrombin cntr	others
Cn1c(O)c(/C=N/NC(=O)c2ccncc2)c(=O)[nH]c1=S	-3.7	/	2.4	-5.4	7.5	/	/	/	/
CCN(CC)CCOC(=O)c1ccc(N=Cc2c(O)[nH]c(=O)[nH]c2=O)cc1	60.3*	3.7	60.5*	3.1	48.0*	70.0*	86.6*	/	/	HNF4a DNA conf=99.0*
O=c1[nH]c(=O)n(Cc2ccco2)c(O)c1C=NCc1cccs1	2.6	4.8	-1.6	-6.6	-6.5	/	/	/	/
O=C1NC(=O)N(Cc2ccco2)C(=O)/C1=C/C=C/c1ccco1	35.0*	-16.8	-30.8	1.4	45.8*	39.4*	54.0*	26.1*	20.0*	CSN5 deneddyl=47.6
N#Cc1c(/N=C/c2c(O)n(Cc3ccco3)c(=O)[nH]c2=O)sc2c1CCCC2	44.3*	-26.8	-3.0	8.7	42.9*	8.1	13.7	10.0	-2.0	CSN5 deneddyl=73.4*
O=C1NC(=O)N(Cc2ccccc2)C(=O)/C1=C\C=C\c1ccco1	60.1*	-17.1	18.0	17.2*	80.6*	46.1*	63.1*	2.4	27.2*	IDE cell inh cf=10.1;HEK cytotox=57.6*;CSN5 deneddyl=60.5*
CN(C)CCCN=Cc1c(O)n(CCc2ccccc2)c(=O)[nH]c1=O	72.5*	4.6	43.0*	-2.9	28.3	65.0*	82.1*	/	/	HNF4a DNA conf=60.4*
O=C1NCN(c2ccccc2)C12CCN(C(c1cccc3ccccc13)c1nnnn1C1CCCC1)CC2 (configuration not stated)	/	/	1.0	/	7.3	/	/	/	/
CCN(CC)c1ccc(N=Cc2c(O)n(Cc3ccco3)c(=O)[nH]c2=O)cc1	45.3*	-8.6	101.6	5.8	62.0*	64.0*	68.8*	-14.2	25.1*
O=S(=O)(c1cc(Cl)cc(Cl)c1)N1Cc2cc(-c3cccc(F)c3)ccc2-n2nncc2C1	/	/	-0.4	/	-2.6	/	/	/	/
CCN1C(=O)C(=Cc2ccc(N3CCOCC3)o2)C(=O)N(CC)C1=S	111.9*	-44.6	48.0*	11.8	105.9*	146.3*	136.8*	-23.6	69.3*	CSN5 deneddyl=62.4*
COCCCNC(=O)c1c(N)n(Cc2ccco2)c2nc3ccccc3nc12	10.8	/	-1.3	5.1	-3.7	/	/	/	/
C=CCN1C(=O)NC(=O)/C(=C/C=C/c2ccccc2)C1=O	/	-8.6	20.0	/	2.8	/	/	/	/
CC(C)(C)n1nnnc1C(c1ccccc1)N1CCC2(CC1)C(=O)NCN2c1ccccc1 (configuration not stated)	/	/	-1.7	/	0.0	/	/	/	/
COc1cc(/C=C/c2nc3ccccc3c(=O)n2-c2ccc(O)cc2)ccc1O	16.8	-47.0	21.9	32.5*	21.8	/	/	/	/	IDE cell inh cf=111.3*;HEK cytotox=34.3*
CCOC(=O)[C@]12Cc3cc(C)ccc3[C@H]1N(C1CCCCC1)C(=O)c1ccccc12	/	/	3.5	/	3.0	/	/	/	/
O=c1[nH]c(=O)n(Cc2ccco2)c(O)c1/C=N/N1CCCCCC1	0.3	4.9	-0.1	-3.7	6.2	/	/	/	/
COC12c3ccccc3-c3ccccc3C1C(C(=O)O)C2C(=O)O (configuration not stated)	/	/	5.0	/	0.7	/	/	/	/
